Test results: article PMC6440450 (International Journal of Nanomedicine, 2019)
Where two headings read alike, the source gives them in different places.

Tests used:
[1] = cited from earlier work
HEL cells = test: Cell-cycle analysis; type: cell-based, human; settings: 72 hours, decitabine solution 1,000 nM
Method in brief: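 HEL cells (RPMI 1640, 10% FBS, 1% antibiotics, 37°C, 5% CO2) were seeded at 5×10^4/well. After 24 h, they were treated with the test compound solution (1,000 nM), prodrug-loaded lipid nanocapsules (2,500 nM), excipient-matched blank nanocapsules or medium for 72 h. Cells were ethanol-fixed (70%, cold) and stained 15 min in the dark with 40 µg/mL propidium iodide plus 100 µg/mL RNase A. Phases were fitted by the Dean Jett Fox model. n=3 plates in triplicate; Mann–Whitney versus medium.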

[2] = tested on: human erythroleukemia cell line (HEL); test: In vitro cell proliferation; type: cell-based; settings: 72 hours exposure
Method in brief: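 HEL cells were seeded at 5×10^3/well and treated 24 h later for 72 h. Doses were 12.5–2,500 nM for the lipid prodrug (free or nanocapsule-loaded) and 5–1,000 nM for the parent nucleoside; blank nanocapsules were excipient-matched. Pellets were frozen at −80°C for ≥48 h, then read by CyQuant. Medium-only wells defined 100% viability. Three independent experiments in quadruplicate; Mann–Whitney test.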

[3] = phosphate buffer, 37°C, after 24 hours; cited from earlier work
[4] = decitabine solution, human plasma, same conditions, after 6 hours; cited from earlier work

Nc1ncn([C@H]2C[C@H](O)[C@@H](CO)O2)c(=O)n1 [Decitabine]
Half-life in plasma [1]: 15 to 25 min | Cells arrested in G2/M (HEL cells): 17.2% | Concentration above which cell viability decreased [2]: above 50 nM | Initial concentration recovered [3]: < 50% | Initial concentration recovered [4]: < 40%
